Data taken from ChEMBL document CHEMBL3102844, “Synthesis and evaluation of Strychnos alkaloids as MDR reversal agents for cancer cell eradication” (Bioorg Med Chem, 2014).
Activity calls are given as the source filed them. No cut-off for these calls is given here.

Legend:
[1] = target: T1, ATP-dependent translocase ABCB1 (Homo sapiens, UniProt P08183); assay: Inhibition of human MDR1 overexpressed in human KB cells assessed as potentiation of vincristine-induced cytotoxicity at 3 uM incubated for 1 hr prior to vincristine challenge measured after 4 days by MTT assay relative to verapamil; format: cell-based; details: 96 h
[2] = target: T1, ATP-dependent translocase ABCB1; assay: Inhibition of human MDR1 overexpressed in human KB cells assessed as potentiation of vincristine-induced cytotoxicity at 1 uM incubated for 1 hr prior to vincristine challenge measured after 4 days by MTT assay relative to verapamil; format: cell-based; details: 96 h
[3] = target: T1, ATP-dependent translocase ABCB1; assay: Inhibition of p-glycoprotein (unknown origin) overexpressed in human KBV20C cells assessed as potentiation of vincristine-induced cytotoxicity at 3 uM incubated for 1 hr prior to vincristine challenge measured after 4 days by MTT assay; format: cell-based; details: 96 h
[4] = target: T1, ATP-dependent translocase ABCB1; assay: Inhibition of p-glycoprotein (unknown origin) overexpressed in human KBV20C cells assessed as potentiation of vincristine-induced cytotoxicity at 1 uM incubated for 1 hr prior to vincristine challenge measured after 4 days by MTT assay; format: cell-based; details: 96 h
KBV20C = assay: (§1) Cytotoxicity against human KBV20C cells overexpressing pgp assessed as reduction in cell viability after 4 days by MTT assay; format: functional, cell-based
How it was run: (§2)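 KB-MDR (1000 cells/well) or KB-V20C (2000 cells/well) Pgp-overexpressing KB lines in RPMI1640 with 10% FBS; cultured 4 days with serial concentrations of test compound. Viability read by MTT endpoint absorbance. IC50 obtained by fitting a sigmoid Emax model to viability versus concentration; duplicates from three independent experiments.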

KB = assay: Cytotoxicity against human KB cells overexpressing human MDR1 assessed as reduction in cell viability after 4 days by MTT assay; format: functional, cell-based; how it was run: as §2
Homo sapiens [5] = species on record: Homo sapiens; assay: Induction of human recombinant p-glycoprotein ATPase activity using ATP as substrate at 0.3 to 1 mM after 40 mins by luciferase-mediated Pgp-Glo assay
How it was run: (§3)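 Reaction started with ATP (5 mM final), 40 min at 37 °C, stopped with ATP detection reagent; residual ATP read by luciferase luminescence. Luminescence difference gives effect on ATPase activity. Triplicates in two independent experiments.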

[6] = Binding affinity to p-glycoprotein (unknown origin) by intrinsic tryptophan fluorescence quenching assay; design: species or system Homo sapiens
[7] = target: T1, ATP-dependent translocase ABCB1; assay: Inhibition of human MDR1 overexpressed in human KB cells assessed as potentiation of doxorubicin-induced cytotoxicity at 1 uM incubated for 1 hr prior to […] measured after 4 days by MTT assay relative to verapamil; format: cell-based; details: 96 h
[8] = target: T1, ATP-dependent translocase ABCB1; assay: Inhibition of human MDR1 overexpressed in human KB cells assessed as potentiation of vincristine-induced cytotoxicity at 0.28 uM incubated for 1 hr prior to vincristine challenge measured after 4 days by MTT assay relative to verapamil; format: cell-based; details: 96 h
[9] = target: T1, ATP-dependent translocase ABCB1; assay: Inhibition of human MDR1 overexpressed in human KB cells assessed as potentiation of vincristine-induced cytotoxicity at 0.14 uM incubated for 1 hr prior to vincristine challenge measured after 4 days by MTT assay relative to verapamil; format: cell-based; details: 96 h
[10] = target: T1, ATP-dependent translocase ABCB1; assay: Inhibition of human MDR1 overexpressed in human KB cells assessed as potentiation of vincristine-induced cytotoxicity at 0.07 uM incubated for 1 hr prior to vincristine challenge measured after 4 days by MTT assay relative to verapamil; format: cell-based; details: 96 h
[11] = target: T1, ATP-dependent translocase ABCB1; assay: Inhibition of p-glycoprotein (unknown origin) overexpressed in human KBV20C cells assessed as potentiation of vincristine-induced cytotoxicity at 0.28 uM incubated for 1 hr prior to vincristine challenge measured after 4 days by MTT assay; format: cell-based; details: 96 h
How it was run: (§4)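 Pgp-overexpressing KB-MDR or KB-V20C cells, 1000–2000 cells/well in RPMI1640 with 10% FBS, pretreated 1 h with modulator at final 0.07–3.0 µM, then exposed to serial dilutions of vincristine or doxorubicin for four days. […] Viability read by MTT. Cytotoxic-drug IC50 obtained by sigmoid Emax fit; duplicates, three independent experiments.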

[12] = target: T1, ATP-dependent translocase ABCB1; assay: Inhibition of p-glycoprotein (unknown origin) overexpressed in human KBV20C cells assessed as potentiation of vincristine-induced cytotoxicity at 0.14 uM incubated for 1 hr prior to vincristine challenge measured after 4 days by MTT assay; format: cell-based; details: 96 h; how it was run: as §4
[13] = target: T1, ATP-dependent translocase ABCB1; assay: Inhibition of p-glycoprotein (unknown origin) overexpressed in human KBV20C cells assessed as potentiation of vincristine-induced cytotoxicity at 0.07 uM incubated for 1 hr prior to vincristine challenge measured after 4 days by MTT assay; format: cell-based; details: 96 h; how it was run: as §4
[14] = as §1; format: functional, cell-based; details: 96 h; how it was run: as §2
Homo sapiens [15] = species on record: Homo sapiens; assay: Inhibition of human recombinant p-glycoprotein ATPase activity using ATP as substrate at 0.3 to 1 mM after 40 mins by luciferase-mediated Pgp-Glo assay; how it was run: as §3

T1 sequence (P08183 whole entry): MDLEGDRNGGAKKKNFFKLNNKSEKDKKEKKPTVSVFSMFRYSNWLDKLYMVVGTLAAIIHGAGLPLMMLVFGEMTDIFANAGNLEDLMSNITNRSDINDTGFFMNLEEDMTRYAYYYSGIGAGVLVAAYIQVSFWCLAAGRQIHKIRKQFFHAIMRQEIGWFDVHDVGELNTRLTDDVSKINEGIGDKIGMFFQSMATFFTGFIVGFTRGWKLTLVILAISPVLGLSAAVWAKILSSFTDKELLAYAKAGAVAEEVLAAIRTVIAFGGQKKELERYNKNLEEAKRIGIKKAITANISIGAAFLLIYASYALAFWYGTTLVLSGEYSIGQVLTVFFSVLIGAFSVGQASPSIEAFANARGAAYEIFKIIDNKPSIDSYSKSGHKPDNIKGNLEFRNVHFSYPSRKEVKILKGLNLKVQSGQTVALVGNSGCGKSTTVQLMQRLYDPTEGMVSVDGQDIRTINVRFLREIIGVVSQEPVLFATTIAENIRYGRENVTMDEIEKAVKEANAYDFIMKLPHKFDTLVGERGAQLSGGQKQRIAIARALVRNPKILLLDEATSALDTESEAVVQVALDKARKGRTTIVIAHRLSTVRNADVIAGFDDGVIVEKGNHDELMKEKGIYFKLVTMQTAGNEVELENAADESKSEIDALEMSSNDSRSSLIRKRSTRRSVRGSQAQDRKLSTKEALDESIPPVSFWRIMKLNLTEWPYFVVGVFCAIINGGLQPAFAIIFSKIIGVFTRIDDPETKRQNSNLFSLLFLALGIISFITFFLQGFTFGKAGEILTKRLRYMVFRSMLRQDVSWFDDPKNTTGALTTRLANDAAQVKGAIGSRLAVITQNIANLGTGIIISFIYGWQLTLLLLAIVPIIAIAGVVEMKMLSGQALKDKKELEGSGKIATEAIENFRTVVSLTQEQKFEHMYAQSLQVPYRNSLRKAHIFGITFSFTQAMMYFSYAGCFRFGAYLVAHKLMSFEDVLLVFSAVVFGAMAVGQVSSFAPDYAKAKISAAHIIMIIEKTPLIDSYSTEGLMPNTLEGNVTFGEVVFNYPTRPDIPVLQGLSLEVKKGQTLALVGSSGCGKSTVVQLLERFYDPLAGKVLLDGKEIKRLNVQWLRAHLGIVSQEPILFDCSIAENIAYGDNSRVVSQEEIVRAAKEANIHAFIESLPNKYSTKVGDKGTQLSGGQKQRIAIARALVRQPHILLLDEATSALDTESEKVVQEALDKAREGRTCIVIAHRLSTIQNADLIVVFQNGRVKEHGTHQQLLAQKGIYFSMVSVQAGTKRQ

SMILES | fold change (FC) [1] | fold change (FC) [2] | fold change (FC) [3] | fold change (FC) [4] | Activity (KBV20C) | Activity (KB) | Activity (Homo sapiens [5]) | Kd [6] [µM] | fold change (FC) [7] | fold change (FC) [8] | fold change (FC) [9] | fold change (FC) [10] | fold change (FC) [11] | fold change (FC) [12] | fold change (FC) [13] | IC50 [14] [µM] | inhibition (Homo sapiens [15])
C/C=C1\CN2CC[C@]34c5ccccc5-n5c3c(cc(C(=O)OC)c5=O)[C@H]1C[C@H]24 | 3.8 | 2.1 | 0.3 | 0.2 | Dose-dependent effect | Dose-dependent effect | Active | 16.1 | – | – | – | – | – | – | – | – | –
CC[C@@H]1CN2CC[C@]34c5ccccc5-n5c3c(cc(C(=O)OC)c5=O)[C@H]1C[C@H]24 [LEUCONICINE B] | 6.8 | 3.8 | 0.3 | 0.2 | Dose-dependent effect | Dose-dependent effect | Active | 13.8 | – | – | – | – | – | – | – | – | –
C/C=C1\CN2CC[C@]34C(=C(C=O)[C@H]1C[C@H]23)Nc1ccccc14 | 2.1 | 2.1 | 0.3 | 0.2 | Dose-dependent effect | Dose-dependent effect | Active | 81 | – | – | – | – | – | – | – | – | –
C/C=C1\CN2CC[C@]34C(=C(C(=O)OC)[C@H]1C[C@H]23)Nc1ccccc14 | 3.8 | 2.5 | 0.4 | 0.2 | Dose-dependent effect | Dose-dependent effect | Active | 99 | – | – | – | – | – | – | – | – | –
CC[C@@H]1CN2CC[C@]34c5ccccc5-n5c3c(cc(C(=O)NCc3cc(OC)c(OC)c(OC)c3)c5=O)[C@H]1C[C@H]24 | – | 93.8 | – | – | Dose-dependent effect | Dose-dependent effect | – | 4.42 | 20 | 3.8 | 2.5 | 2.1 | 1.5 | 1 | 0.6 | 0.38 | Active
CC[C@@H]1CN2CC[C@]34c5ccccc5-n5c3c(cc(C(N)=O)c5=O)[C@H]1C[C@H]24 [LEUCONICINE A] | 5 | 3.8 | 0.6 | 0.3 | Dose-dependent effect | Dose-dependent effect | – | 14.1 | – | – | – | – | – | – | – | – | –
CC[C@@H]1CN2CC[C@]34C(=C(C(=O)OC)[C@H]1C[C@H]23)Nc1ccccc14 | 3.8 | 2.5 | 0.2 | 0.1 | Dose-dependent effect | Dose-dependent effect | – | 92 | – | – | – | – | – | – | – | – | Active
